“Also recorded” adds a separate entry of the source.
Experiment: Phase I study NCT03854227: DLTs and adverse events
Format: in vivo, human
Summary of the method: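 Open-label, multicentre first-in-human trial in adults (ECOG 0–1) with advanced or metastatic tumours. Oral test compound, q.d. or b.i.d., on an empty stomach in continuous 28-day cycles. Part 1 started at 0.5 mg q.d., with escalation guided by a two-parameter Bayesian logistic regression model on cycle 1 DLTs. Part 2 ran at 6 mg q.d. AEs were graded by CTCAE 5.0 and summarised descriptively by dose level.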

Cc1ncnc2c1ccn2[C@@H]1C[C@H](Oc2cc(C(F)F)c(F)c3c2CNCC3)[C@@H](O)[C@H]1O [PF-06939999]
Grade ≥3 TRAE thrombocytopenia/platelet count decreased (overall (part 1 + part 2), N=54): 22% | TRAE dysgeusia, any grade (part 1 + part 2, N=54): 22% | TRAE fatigue, any grade (part 1 + part 2, N=54): 28% | TRAE nausea, any grade (part 1 + part 2, N=54): 32% | TRAE thrombocytopenia, any grade (part 1 + part 2, N=54): 41% | DLT (part 1, 0.5 mg b.i.d., N=1): 0 n (%) | Grade ≥3 TRAE Anemia (part 1, 0.5 mg b.i.d., N=1): 0 n (%) | Grade ≥3 TRAE Fatigue (part 1, 0.5 mg b.i.d., N=1): 0 n (%) | Grade ≥3 TRAE Lymphocyte count decreased (part 1, 0.5 mg b.i.d., N=1): 0 n (%) | Grade ≥3 TRAE Muscular weakness (part 1, 0.5 mg b.i.d., N=1): 0 n (%) | Grade ≥3 TRAE Neutropenia (part 1, 0.5 mg b.i.d., N=1): 0 n (%) | Grade ≥3 TRAE Thrombocytopenia (part 1, 0.5 mg b.i.d., N=1): 0 n (%) | DLT (part 1, 0.5 mg q.d., N=1): 0 n (%) | Grade ≥3 TRAE Anemia (part 1, 0.5 mg q.d., N=1): 0 n (%) | Grade ≥3 TRAE Fatigue (part 1, 0.5 mg q.d., N=1): 0 n (%) | Grade ≥3 TRAE Lymphocyte count decreased (part 1, 0.5 mg q.d., N=1): 0 n (%) | Grade ≥3 TRAE Muscular weakness (part 1, 0.5 mg q.d., N=1): 0 n (%) | Grade ≥3 TRAE Neutropenia (part 1, 0.5 mg q.d., N=1): 0 n (%) | Grade ≥3 TRAE Thrombocytopenia (part 1, 0.5 mg q.d., N=1): 0 n (%) | DLT (part 1, 1 mg b.i.d., N=2): 0 n (%) | Grade ≥3 TRAE Anemia (part 1, 1 mg b.i.d., N=2): 1 (50) n (%) | Grade ≥3 TRAE Fatigue (part 1, 1 mg b.i.d., N=2): 0 n (%) | Grade ≥3 TRAE Lymphocyte count decreased (part 1, 1 mg b.i.d., N=2): 0 n (%) | Grade ≥3 TRAE Muscular weakness (part 1, 1 mg b.i.d., N=2): 0 n (%) | Grade ≥3 TRAE Neutropenia (part 1, 1 mg b.i.d., N=2): 0 n (%) | Grade ≥3 TRAE Thrombocytopenia (part 1, 1 mg b.i.d., N=2): 0 n (%) | DLT (part 1, 2 mg b.i.d., N=2): 0 n (%) | Grade ≥3 TRAE Anemia (part 1, 2 mg b.i.d., N=3): 0 n (%) | Grade ≥3 TRAE Fatigue (part 1, 2 mg b.i.d., N=3): 0 n (%) | Grade ≥3 TRAE Lymphocyte count decreased (part 1, 2 mg b.i.d., N=3): 0 n (%) | Grade ≥3 TRAE Muscular weakness (part 1, 2 mg b.i.d., N=3): 0 n (%) | Grade ≥3 TRAE Neutropenia (part 1, 2 mg b.i.d., N=3): 0 n (%) | Grade ≥3 TRAE Thrombocytopenia (part 1, 2 mg b.i.d., N=3): 1 (33) n (%) | DLT (part 1, 4 mg b.i.d., N=3): 0 n (%) | Grade ≥3 TRAE Anemia (part 1, 4 mg b.i.d., N=3): 1 (33) n (%) | Grade ≥3 TRAE Fatigue (part 1, 4 mg b.i.d., N=3): 1 (33) n (%) | Grade ≥3 TRAE Lymphocyte count decreased (part 1, 4 mg b.i.d., N=3): 0 n (%) | Grade ≥3 TRAE Muscular weakness (part 1, 4 mg b.i.d., N=3): 0 n (%) | Grade ≥3 TRAE Neutropenia (part 1, 4 mg b.i.d., N=3): 0 n (%) | Grade ≥3 TRAE Thrombocytopenia (part 1, 4 mg b.i.d., N=3): 1 (33) n (%) | DLT (part 1, 4 mg q.d., N=4): 0 n (%) | Grade ≥3 TRAE Anemia (part 1, 4 mg q.d., N=5): 2 (40) n (%) | Grade ≥3 TRAE Fatigue (part 1, 4 mg q.d., N=5): 0 n (%) | Grade ≥3 TRAE Lymphocyte count decreased (part 1, 4 mg q.d., N=5): 0 n (%) | Grade ≥3 TRAE Muscular weakness (part 1, 4 mg q.d., N=5): 1 (20) n (%) | Grade ≥3 TRAE Neutropenia (part 1, 4 mg q.d., N=5): 0 n (%) | Grade ≥3 TRAE Thrombocytopenia (part 1, 4 mg q.d., N=5): 0 n (%) | DLT thrombocytopenia, number of patients (part 1, 6 mg b.i.d.): 2 n | DLT (part 1, 6 mg b.i.d., N=2): 2 (100) n (%) | Grade ≥3 TRAE Anemia (part 1, 6 mg b.i.d., N=4): 1 (25) n (%) | Grade ≥3 TRAE Fatigue (part 1, 6 mg b.i.d., N=4): 0 n (%) | Grade ≥3 TRAE Lymphocyte count decreased (part 1, 6 mg b.i.d., N=4): 0 n (%) | Grade ≥3 TRAE Muscular weakness (part 1, 6 mg b.i.d., N=4): 0 n (%) | Grade ≥3 TRAE Neutropenia (part 1, 6 mg b.i.d., N=4): 0 n (%) | Grade ≥3 TRAE Thrombocytopenia (part 1, 6 mg b.i.d., N=4): 2 (50) n (%) | DLT (grade 3) neutropenia, number of patients (part 1, 6 mg q.d.): 1 n | DLT (part 1, 6 mg q.d., N=6): 1 (17) n (%) | Grade ≥3 TRAE Anemia (part 1, 6 mg q.d., N=6): 2 (33) n (%) | Grade ≥3 TRAE Fatigue (part 1, 6 mg q.d., N=6): 1 (17) n (%) | Grade ≥3 TRAE Lymphocyte count decreased (part 1, 6 mg q.d., N=6): 0 n (%) | Grade ≥3 TRAE Muscular weakness (part 1, 6 mg q.d., N=6): 0 n (%) | Grade ≥3 TRAE Neutropenia (part 1, 6 mg q.d., N=6): 1 (17) n (%) | Grade ≥3 TRAE Thrombocytopenia (part 1, 6 mg q.d., N=6): 0 n (%) | DLT (grade 3) anemia, number of patients (part 1, 8 mg q.d.): 1 n | DLT (part 1, 8 mg q.d., N=3): 1 (33) n (%) | Grade ≥3 TRAE Anemia (part 1, 8 mg q.d., N=3): 1 (33) n (%) | Grade ≥3 TRAE Fatigue (part 1, 8 mg q.d., N=3): 0 n (%) | Grade ≥3 TRAE Lymphocyte count decreased (part 1, 8 mg q.d., N=3): 1 (33) n (%) | Grade ≥3 TRAE Muscular weakness (part 1, 8 mg q.d., N=3): 0 n (%) | Grade ≥3 TRAE Neutropenia (part 1, 8 mg q.d., N=3): 0 n (%) | Grade ≥3 TRAE Thrombocytopenia (part 1, 8 mg q.d., N=3): 2 (67) n (%) | Patients reporting DLTs (part 1, 4 of 24 DLT-assessable patients): 17% | DLT grade 3 thrombocytopenia, number of patients (part 1, 6-mg b.i.d. cohort): 1 n | DLT grade 4 thrombocytopenia, number of patients (part 1, 6-mg b.i.d. cohort): 1 n | DLT (part 1, Total, N=24): 4 (17) n (%) | Grade ≥3 TRAE Fatigue (part 1, Total, N=28): 2 (7) n (%) | Grade ≥3 TRAE Lymphocyte count decreased (part 1, Total, N=28): 1 (4) n (%) | Grade ≥3 TRAE Muscular weakness (part 1, Total, N=28): 1 (4) n (%) | Grade ≥3 TRAE Neutropenia (part 1, Total, N=28): 1 (4) n (%) | Grade ≥3 TRAE Thrombocytopenia (part 1, Total, N=28): 6 (21) n (%) | Maximum tolerated dose (MTD) (part 1 dose escalation, 0.5 mg q.d. to 6 mg b.i.d.): No MTD was determined; also recorded: MTD was not identified | Dose reduction due to thrombocytopenia, patients (part 2, 6 mg q.d., 4 patients): 15% | Dose reduction due to anemia, patients (part 2, 6 mg q.d., 5 patients): 19% | Patients with ≥1 dose reduction due to AEs (part 2, 6 mg q.d., eight patients): 31%
